An excerpt weighted towards active compounds, which were near 0.86% of everything screened.
Rtt109 HAT inh: blocks Candida albicans Rtt109/Vps75 acetyltransferase activity | 330,000 compounds, 0.16% hits | inhibition, % at 34.9 µM | Q5AAJ8 | purified Rtt109/Vps75, ThioGlo CoA-SH fluorescence, 4 h;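 active means inhibition of at least 50% in every replicate; inconclusive means best replicate reaches 50% inhibition but some replicates fall short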
S100A4 inh HTS: inhibitors of human S100A4 binding to myosin IIA peptide | P26447 | S100A4/TAMRA-MyoIIA peptide fluorescence polarization | inhibition, % at 10.7 µM | 360,000 compounds, 0.14% hits | AID 652163;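 active means mean inhibition of at least 70% across replicates, with every replicate also reaching that level; inconclusive means mean inhibition reaches 70% but some replicates fall short; inactive means mean inhibition below 70%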
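Material: human S100A4 monomer with TAMRA-labelled myosin IIA peptide; buffer or medium: HEPES pH 7.2 with CaCl2, KCl, NaCl, DTT, Triton; compound dosing: one concentration per compound; schedule: 5 min incubation before reading; benchmarks: neutral control DMSO, positive control TFP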
ERAP1 inh: blocks human ERAP1 aminopeptidase activity | Q9NZ08 | recombinant ERAP1, Leu-AMC fluorescence, 60 min | inhibition, % at 10.7 µM | 340,000 compounds, 0.15% hits | AID 652197;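 active means mean replicate inhibition of at least 30%, or all replicates individually reaching that 30% level; inactive means mean below 30% and not every replicate reaching it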
Target sequence (Q9NZ08 whole entry, looked up): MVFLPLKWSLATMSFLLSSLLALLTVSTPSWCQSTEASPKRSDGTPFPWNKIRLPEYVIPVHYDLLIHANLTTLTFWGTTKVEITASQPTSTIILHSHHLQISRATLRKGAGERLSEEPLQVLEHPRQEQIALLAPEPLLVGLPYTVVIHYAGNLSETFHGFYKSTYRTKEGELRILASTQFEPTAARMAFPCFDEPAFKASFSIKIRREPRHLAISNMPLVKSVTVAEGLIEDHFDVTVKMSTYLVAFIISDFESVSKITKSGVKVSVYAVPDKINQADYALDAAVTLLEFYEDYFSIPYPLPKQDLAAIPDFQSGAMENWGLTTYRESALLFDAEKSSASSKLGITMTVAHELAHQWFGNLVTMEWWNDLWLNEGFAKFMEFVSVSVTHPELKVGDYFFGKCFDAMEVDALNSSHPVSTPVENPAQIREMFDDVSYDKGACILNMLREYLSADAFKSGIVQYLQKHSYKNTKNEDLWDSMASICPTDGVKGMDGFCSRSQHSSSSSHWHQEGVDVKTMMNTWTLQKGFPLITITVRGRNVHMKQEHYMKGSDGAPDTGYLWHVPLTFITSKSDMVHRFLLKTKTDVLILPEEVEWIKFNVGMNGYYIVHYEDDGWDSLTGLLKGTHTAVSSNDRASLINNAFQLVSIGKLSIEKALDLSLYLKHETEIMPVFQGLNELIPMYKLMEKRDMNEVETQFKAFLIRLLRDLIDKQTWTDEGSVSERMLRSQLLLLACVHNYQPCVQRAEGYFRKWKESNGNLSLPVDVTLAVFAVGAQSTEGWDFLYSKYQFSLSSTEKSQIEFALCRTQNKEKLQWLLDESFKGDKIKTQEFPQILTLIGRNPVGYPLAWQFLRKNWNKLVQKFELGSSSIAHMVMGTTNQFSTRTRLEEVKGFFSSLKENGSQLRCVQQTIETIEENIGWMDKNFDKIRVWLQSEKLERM
miR122 inh: blocks miR-122 activity in Huh7 sensor cells | Huh7 miR-122 Renilla luciferase sensor, 48 h; neutral wells = 0, positive control = 100 | activation (reporter increase), % at 12.5 µM | 340,000 compounds, 0.3% hits;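 active means mean replicate activation score at least 90 and every replicate individually at or above 90; inconclusive means only one of the two criteria met; inactive means neither criterion met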;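 further: higher luciferase means less miR-122 activity so hits act as miR-122 inhibitors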
MLL AF4-AF9 inh: MLL-AF4/AF9 protein interaction inhibition | inhibition, % at 10 µM | 350,000 compounds, 0.47% hits | AlphaScreen, biotin-AF4 peptide binding to FLAG-AF9 | AID 651704;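 active means every replicate reaching a set inhibition limit, whatever the replicate mean, cut at about 25% in these data; inconclusive means mean inhibition reaches that limit but some replicates miss it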
Hits are given with their value; . = inactive; ? = inconclusive; / = no result given; ! = not active in a repeat; [ ] = dose if it differs, or a comment.

SMILES	Rtt109 HAT inh	S100A4 inh HTS	ERAP1 inh	miR122 inh	MLL AF4-AF9 inh
Cc1noc(C)c1NC(=O)Nc1ccc2c(c1)C(=O)N([C@H](C)CO)C[C@H](C)[C@H](CN(C)C(=O)Nc1ccccc1)OCCCC[C@H](C)O2	/	.	.	.	.
CCN1CCCC1CNC(=O)c1ccc2c(c1)NC(=O)/C(=C\c1ccc(OC)c(OC)c1)S2 (stereo unspecified)	?	.	.	.	40.0
CC(C)CCNC(=O)C1CCN(S(=O)(=O)c2ccc3c(c2)CC(C)N3C(=O)C2CCC2)CC1 (stereo unspecified)	93.7	.	.	.	.
CCCCS(=O)(=O)/C=C\C1C2C=CC(C2)C1S(=O)(=O)CCCC (stereo unspecified)	.	/	/	.	/
COCC(=O)Nc1ccc2c(c1)C(=O)N(C)C[C@@H](OC)[C@@H](C)CN(Cc1ccccc1OC)[C@@H](C)CO2	/	.	.	.	.
Cc1ccc(-n2c(=O)cc(N3CC(C)OC(C)C3)[nH]c2=O)cc1 (stereo unspecified)	.	.	.	.	44
CC(C)CC#Cc1ccc2c(c1)O[C@H](CN(C)C(=O)Nc1ccccc1F)[C@@H](C)CN([C@@H](C)CO)S2(=O)=O	/	.	.	107[16.7 µM]	.
O=C(Nc1ccc(Cl)cc1)N[C@@H]1CC[C@H](CCn2cc(C3(O)CCCC3)nn2)O[C@@H]1CO	/	.	.	.	.
O=C(Nc1ccc2c(c1)OCO2)N1C[C@@H]2N[C@H](C1)C2c1ccc(C=Cc2ccccc2)cc1 (stereo partly specified)	/	.	.	/	56!
Fc1ccc(C2CCNCC2COc2ccc3c(c2)OCO3)cc1 (stereo unspecified)	.	.	.	/	32.0
O=C(O)CC(CCc1ccccc1)OC1OC(CO)C(O)C(O)C1O (stereo unspecified)	.	.	32.2	.	.
O=C1N=C(N2CCc3ccccc3C2)S/C1=C\c1cccc(O)c1	.	/	/	109	/
CCCNC(=O)N[C@@H]1C=C[C@@H](CC(=O)NCCc2ccccc2)O[C@H]1CO	/	.	.	/	.
O=C(C1CCCCC1)N1C[C@H]2[C@@H](c3ccccc31)[C@@H](CO)N2C(=O)c1ccccc1	/	.	.	260[16.7 µM]	.
CN(C)c1ccnc(Nc2ccccc2)c1C#N	.	.	.	.	.
C[C@H](CO)N1C[C@H](C)[C@@H](CN(C)Cc2ccc(C(F)(F)F)cc2)Oc2c(NS(C)(=O)=O)cccc2C1=O	/	/	/	.	/
CN(C)C(=O)c1cccc(-c2ccc([C@H]3[C@@H](CO)N4CCCCN(C(=O)C5CCCC5)C[C@@H]34)cc2)c1	/	.	.	.	.
CCOC(=O)c1ccc(NS(=O)(=O)c2cc(C)ccc2OC)cc1	.	/	/	373.0	/
Cc1ccc(C)c(CSc2nnc(-c3cccnc3)o2)c1	.	/	/	355.7	/
Cc1ccc(S(=O)(=O)Nc2ccc3c(c2)CC(=O)N([C@H](C)CO)C[C@H](C)[C@H](CN(C)Cc2ccc(C(=O)Nc4ccccc4N)cc2)O3)cc1	/	/	/	229.0[16.7 µM]	/
Cc1cccc(Nc2nc(N)nc(N)c2N=O)c1	.	.	.	.	.
c1ccc(CN2CCN(C3=Nc4cccc5cccc3c45)CC2)cc1	.	/	/	.	/
Cc1ccc(NS(=O)(=O)c2cc(C(=O)NCCSC3CCCCC3)ccc2C)cc1	.	/	/	121.7	/
Cc1ccc(S(=O)(=O)c2cc3ccccc3oc2=O)cc1	.	/	/	.	/
COc1ccccc1-c1ccc2c(c1)O[C@H](CN(C)C(C)=O)[C@@H](C)CN([C@@H](C)CO)S2(=O)=O	/	123	.	.	.
SMILES	Rtt109 HAT inh	S100A4 inh HTS	ERAP1 inh	miR122 inh	MLL AF4-AF9 inh
Cc1ccc(S(=O)(=O)Nc2cccc3c2O[C@H](CN(C)C(=O)Nc2ccc(F)cc2)[C@H](C)CN([C@H](C)CO)C3=O)cc1	/	.	.	.	.
COc1ccc(CNc2ncc(-c3ccc(F)cc3)n2C)cc1OC	.	.	/	.	.
COCC(=O)N1C[C@H](C)[C@@H](OC)CN(C)C(=O)c2cc(NC(=O)NC(C)C)ccc2OC[C@@H]1C	/	.	.	.	.
N#Cc1ccccc1Sc1ccccc1C(=O)NCC(c1ccco1)N1CCCC1 (stereo unspecified)	.	.	.	.	27
O=C(/C=C/c1ccc2c(c1)OCO2)NCCSCc1cccc(Cl)c1	.	/	/	115.4	/
C[N+]1(CCOC(=O)C2(c3ccccc3)CCCC2)CCCCC1	.	.	67.0	/	.
O=C1NC(c2cccc3ccccc23)Nc2ccccc21 (stereo unspecified)	.	.	.	150	.
CO[C@@H]1CN(C)C(=O)c2cc(NS(C)(=O)=O)ccc2OC[C@@H](C)N(CC2CCCCC2)C[C@H]1C	/	.	.	.	.

Bioassay records (PubChem BioAssay)
